Consider two compounds from ChEMBL document CHEMBL4732140, “Single-step fluorescent probes to detect decrotonylation activity of HDACs through intramolecular reactions” (Eur J Med Chem, 2021).

Assay [1] addresses T1, NAD-dependent protein deacetylase sirtuin-1 (Homo sapiens) (UniProt Q96EB6).
T1 sequence (whole entry): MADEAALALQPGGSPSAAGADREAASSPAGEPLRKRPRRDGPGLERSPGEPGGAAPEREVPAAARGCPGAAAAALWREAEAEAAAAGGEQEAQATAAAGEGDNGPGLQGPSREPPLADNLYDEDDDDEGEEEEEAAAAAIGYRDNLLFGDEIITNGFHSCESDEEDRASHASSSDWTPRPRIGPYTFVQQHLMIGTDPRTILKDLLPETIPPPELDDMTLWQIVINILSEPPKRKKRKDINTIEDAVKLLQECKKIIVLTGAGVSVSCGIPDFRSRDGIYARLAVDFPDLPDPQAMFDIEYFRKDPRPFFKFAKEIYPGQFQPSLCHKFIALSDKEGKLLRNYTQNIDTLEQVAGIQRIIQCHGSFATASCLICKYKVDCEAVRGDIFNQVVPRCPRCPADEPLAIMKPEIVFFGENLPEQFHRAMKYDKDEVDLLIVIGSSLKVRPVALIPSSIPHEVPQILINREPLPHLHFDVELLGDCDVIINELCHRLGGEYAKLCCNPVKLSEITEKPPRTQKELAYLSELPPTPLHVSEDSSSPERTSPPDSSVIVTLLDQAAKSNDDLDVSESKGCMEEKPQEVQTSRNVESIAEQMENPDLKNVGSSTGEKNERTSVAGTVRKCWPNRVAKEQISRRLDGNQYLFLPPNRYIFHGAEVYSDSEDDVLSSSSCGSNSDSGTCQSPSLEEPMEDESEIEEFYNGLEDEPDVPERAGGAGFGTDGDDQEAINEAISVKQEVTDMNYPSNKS
As to the kind of experiment: Substrate activity at recombinant human SIRT1 assessed as decrotonylation by measuring increase in fluorescence intensity at 10 uM in presence of NAD+ by fluorescence photometric method. In a few lines: (§1)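 Recombinantly expressed, purified sirtuin (40 ng/μl) incubated with probe (10 μM, from 5 mM DMSO stock) and NAD+ at 37 °C in 20 mM HEPES pH 8.0 with 1 mM MgCl2, 2.7 mM KCl, 150 mM NaCl. Fluorescence read with excitation 480 nm, emission 545 nm.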

Assay [2] concerns the target NAD-dependent protein deacylase sirtuin-6 (Homo sapiens) (UniProt Q8N6T7). Nature of the assay: Substrate activity at recombinant human SIRT6 assessed as decrotonylation by measuring increase in fluorescence intensity at 10 uM in presence of NAD+ by fluorescence photometric method. An outline of the steps: as §1
In assay [3] the target is NAD-dependent protein deacylase sirtuin-5, mitochondrial (Homo sapiens) (UniProt Q9NXA8). Nature of the assay: Substrate activity at recombinant human SIRT5 assessed as decrotonylation by measuring increase in fluorescence intensity at 10 uM in presence of NAD+ by fluorescence photometric method. An outline of the steps:
as §1

In assay [4] the target is T2, NAD-dependent protein deacetylase sirtuin-3, mitochondrial (Homo sapiens) (UniProt Q9NTG7).
T2 sequence (whole entry): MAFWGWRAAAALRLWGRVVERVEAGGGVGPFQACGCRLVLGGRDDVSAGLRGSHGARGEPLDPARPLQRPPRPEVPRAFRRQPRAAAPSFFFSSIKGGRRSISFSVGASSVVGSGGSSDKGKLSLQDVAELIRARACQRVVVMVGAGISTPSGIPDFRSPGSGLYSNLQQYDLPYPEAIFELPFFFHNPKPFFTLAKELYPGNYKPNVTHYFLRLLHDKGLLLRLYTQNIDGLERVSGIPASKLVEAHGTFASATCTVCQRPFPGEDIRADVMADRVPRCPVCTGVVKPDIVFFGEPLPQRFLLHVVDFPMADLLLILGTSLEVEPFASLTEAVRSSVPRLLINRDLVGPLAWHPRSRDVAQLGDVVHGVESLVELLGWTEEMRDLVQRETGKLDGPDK
Nature of the assay: Substrate activity at recombinant human SIRT3 assessed as decrotonylation by measuring increase in fluorescence intensity at 10 uM in presence of NAD+ by fluorescence photometric method. In a few lines: as §1

In assay [5] the target is T3, NAD-dependent protein deacetylase sirtuin-2 (Homo sapiens) (UniProt Q8IXJ6).
T3 sequence (whole entry): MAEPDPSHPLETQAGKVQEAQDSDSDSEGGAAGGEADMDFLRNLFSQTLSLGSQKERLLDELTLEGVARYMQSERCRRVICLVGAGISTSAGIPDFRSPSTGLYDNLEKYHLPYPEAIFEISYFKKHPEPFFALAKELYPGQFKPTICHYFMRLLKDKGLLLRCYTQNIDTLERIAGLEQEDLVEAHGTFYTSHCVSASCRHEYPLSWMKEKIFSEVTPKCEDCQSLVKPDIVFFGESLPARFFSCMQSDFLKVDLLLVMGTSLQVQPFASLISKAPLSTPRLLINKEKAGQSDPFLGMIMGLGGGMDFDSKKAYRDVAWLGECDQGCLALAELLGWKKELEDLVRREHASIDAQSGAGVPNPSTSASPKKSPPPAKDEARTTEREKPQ
As to the kind of experiment: Substrate activity at recombinant human SIRT2 assessed as decrotonylation by measuring absorption peak for formation of N-NBD at 10 uM measured after 3 hrs in presence of NAD+ by UV-VS absorption spectra analysis. An outline of the steps:
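Probe (10 μM, from 5 mM DMSO stock) reacted with recombinant purified Sirt2 (40 ng/μl) and 200 μM NAD+ in 20 mM HEPES pH 8.0 (1 mM MgCl2, 2.7 mM KCl, 150 mM NaCl) at 37 °C for 3 h. Absorbance spectra collected from 300 to 550 nm before and after the reaction.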

Assay [6] in a line: Binding affinity to histidine at 10 uM by fluorescence photometric method. In a few lines: (§2)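 Interferent test: probe at 10 μM treated with each species (amino acids, butylamine) at 100 μM, no enzyme; fluorescence spectra of the reaction mixtures recorded (excitation 480 nm).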
Assay [7] in a line: Binding affinity to cysteine at 10 uM by fluorescence photometric method. An outline of the steps: as §2
Assay [8] addresses T3, NAD-dependent protein deacetylase sirtuin-2 (Homo sapiens). As to the kind of experiment: Substrate activity at recombinant human SIRT2 assessed as decrotonylation by measuring increase in fluorescence intensity at 10 uM in presence of NAD+ by fluorescence photometric method. The settings on record: time hrs <=3, TDE = time-dependent effect. In a few lines: as §1
The nature of assay [9]: Binding affinity to lysine at 10 uM by fluorescence photometric method. In a few lines:
as §2

The target in assay [10] is T3, NAD-dependent protein deacetylase sirtuin-2 (Homo sapiens). Nature of the assay: Substrate activity at recombinant human SIRT2 assessed as decrotonylation by measuring increase in fluorescence intensity at 10 uM measured after 3 hrs in presence of NAD+ by fluorescence photometric method relative to control. In a few lines:
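Probe (10 μM) incubated 3 h at 37 °C with recombinant Sirt2 (40 ng/μl) and 200 μM NAD+ in 20 mM HEPES pH 8.0 with salts. Emission scanned 510–600 nm (excitation 480 nm, slit 5 nm). Signal compared with controls lacking enzyme and/or NAD+, and with probe alone; fold increase derived.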

Calls of active or inactive are those of the source. The rule behind the calls is not given here.

Chain of NAD-dependent protein deacylase sirtuin-5, mitochondrial (Homo sapiens) (Q9NXA8 37-310 limits assumed): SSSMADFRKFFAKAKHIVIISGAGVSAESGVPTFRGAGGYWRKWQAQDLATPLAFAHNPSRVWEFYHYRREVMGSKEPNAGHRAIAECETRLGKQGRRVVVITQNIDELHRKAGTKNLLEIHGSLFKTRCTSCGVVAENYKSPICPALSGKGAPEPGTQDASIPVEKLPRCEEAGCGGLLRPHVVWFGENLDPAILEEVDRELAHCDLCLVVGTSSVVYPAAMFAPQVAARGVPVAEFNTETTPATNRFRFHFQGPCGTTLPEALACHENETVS
Chain of NAD-dependent protein deacylase sirtuin-6 (Homo sapiens) (Q8N6T7 whole entry): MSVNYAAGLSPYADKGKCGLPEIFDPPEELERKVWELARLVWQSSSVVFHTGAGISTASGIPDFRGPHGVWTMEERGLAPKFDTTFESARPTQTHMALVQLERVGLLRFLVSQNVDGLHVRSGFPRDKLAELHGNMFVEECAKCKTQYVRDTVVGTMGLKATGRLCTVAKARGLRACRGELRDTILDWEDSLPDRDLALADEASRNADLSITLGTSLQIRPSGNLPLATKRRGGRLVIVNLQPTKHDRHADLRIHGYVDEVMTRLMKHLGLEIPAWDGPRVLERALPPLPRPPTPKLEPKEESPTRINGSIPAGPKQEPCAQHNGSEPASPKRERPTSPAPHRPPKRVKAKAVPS

As to `C/C=C/C(=O)NCCCC[C@H](NC(=O)CNC(=O)[C@H](CC(C)C)NC(C)=O)C(=O)NCCOCCOc1ccc([N+](=O)[O-])c2nonc12`, the result in assay [1] was Active. For the same compound, the outcome in assay [2], in assay [3] and in assay [4] was inactive.

Consider `C/C=C/C(=O)NCCCC[C@H](NC(=O)OC(C)(C)C)C(=O)NCCOCCOc1ccc([N+](=O)[O-])c2nonc12`, for which the Activity in assay [5] was 480 nm; in assay [8] it was “Tde”. Further, the outcome in assay [1] was Active. Also, the result in assay [2], in assay [6], in [7], in [9], in assay [3] and in assay [4] was inactive. Besides, the fold change (FC) in [10] was 5.
